Results pooled from the literature.
Each line is one published result; the experiments were not run side by side.
PIK3CA H1047Y: Phosphatidylinositol 4,5-bisphosphate 3-kinase catalytic subunit alpha isoform (PIK3CA, Homo sapiens, UniProt P42336, H1047Y)
PIK3CA I800L: Phosphatidylinositol 4,5-bisphosphate 3-kinase catalytic subunit alpha isoform (PIK3CA, Homo sapiens, UniProt P42336, I800L)
PIK3CA H1047L: Phosphatidylinositol 4,5-bisphosphate 3-kinase catalytic subunit alpha isoform (PIK3CA, Homo sapiens, UniProt P42336, H1047L)
PIK3CA Q546K: Phosphatidylinositol 4,5-bisphosphate 3-kinase catalytic subunit alpha isoform (PIK3CA, Homo sapiens, UniProt P42336, Q546K)
PIK3CA: Phosphatidylinositol 4,5-bisphosphate 3-kinase catalytic subunit alpha isoform (PIK3CA, Homo sapiens, UniProt P42336)
PIK3CA E542K: Phosphatidylinositol 4,5-bisphosphate 3-kinase catalytic subunit alpha isoform (PIK3CA, Homo sapiens, UniProt P42336, E542K)
PIK3CA E545A: Phosphatidylinositol 4,5-bisphosphate 3-kinase catalytic subunit alpha isoform (PIK3CA, Homo sapiens, UniProt P42336, E545A)
PIK3CA C420R: Phosphatidylinositol 4,5-bisphosphate 3-kinase catalytic subunit alpha isoform (PIK3CA, Homo sapiens, UniProt P42336, C420R)
PIK3CA E545K: Phosphatidylinositol 4,5-bisphosphate 3-kinase catalytic subunit alpha isoform (PIK3CA, Homo sapiens, UniProt P42336, E545K)

SMILES	target	effect on	technique	tested at	remaining binding [%]
CC1CCCN1c1nccc(-c2cnn3ncccc23)n1 (stereo not shown)	Phosphatidylinositol 4,5-bisphosphate 3-kinase catalytic subunit alpha isoform (PIK3CA, Homo sapiens, UniProt P42336, M1043I)	binding		1 µM	100
C=CC(=O)N1CCC(C(=O)NCC(=O)N2CCN(c3nc(-c4cnc(N)nc4C(F)F)nc(N4CCOCC4)n3)CC2)CC1	PIK3CA H1047Y	binding	competition with immobilised ligand	1 µM	5.9
O=C(NCCCN1CCOCC1)c1ccc(Nc2nccc(-c3cc4ccccc4s3)n2)cc1	PIK3CA I800L	binding	competition with immobilised ligand	1 µM	13
Nc1ncc2c(n1)-c1c([nH]c3ccc(C#CC4CC4)cc13)CCCC2	PIK3CA H1047Y	binding	competition with immobilised ligand	1 µM	75
CCS(=O)(=O)c1cc2cc(C[C@](O)(CC(C)(C)c3ccc(F)cc3C(N)=O)C(F)(F)F)[nH]c2cn1	PIK3CA H1047L	cell-free assay	competition with immobilised ligand	1 µM	96
Cc1cnc(Nc2ccc(C(=O)N3CCC(N4CCCC4)CC3)cc2)nc1-c1cc2ccccc2s1	PIK3CA H1047L	binding	competition with immobilised ligand	1 µM	97
CNC(=O)[C@@H]1CC[C@@H](n2c(-c3ccc4cnccc4c3)nc3ccc(C(=O)NCc4cccc(C(N)=O)c4)cc32)C1	PIK3CA Q546K	binding	competition with immobilised ligand	1 µM	100
O=C(Nc1c[nH]nc1C(=O)NC1CCNCC1)c1cc(F)cc(F)c1	PIK3CA H1047L	binding	competition with immobilised ligand	1 µM	87
N[C@@H]1CCN(c2nccc(-c3cnn4ncccc34)n2)C1	PIK3CA	binding		1 µM	100
O=C(NCCCN1CCOCC1)c1ccc(Nc2ncc(Cl)c(-c3ccc(Cl)s3)n2)cc1	PIK3CA E542K	binding	competition with immobilised ligand	1 µM	100
C[C@@H](c1ccc(-n2cnc3c(N)ncnc32)cc1)N1CCc2nn(C)c(Cc3ccccc3)c2C1=O	PIK3CA E545A	binding	competition with immobilised ligand	0.1 µM	100
CN(CCCC(F)(F)F)c1nccc(-c2cnn3ncccc23)n1	PIK3CA C420R	binding		1 µM	100
c1cncc(-c2cccc(Nc3nccc(NC4CCCCC4)n3)c2)c1	PIK3CA H1047L	binding	competition with immobilised ligand	10 µM	100
O=C(c1ccc(Nc2nccc(-c3cc4ccccc4s3)n2)cc1)N1CCC(N2CCCC2)CC1	PIK3CA H1047L	binding	competition with immobilised ligand	1 µM	100
CN(C)c1nccc(-c2cnc3ncccn23)n1	PIK3CA	binding		1 µM	71
COc1cnc(Nc2cccc(S(N)(=O)=O)c2)nc1N1CCN(c2ccccc2)C(=O)C1	PIK3CA C420R	binding	competition with immobilised ligand	1 µM	95

SMILES	target	effect on	technique	tested at	remaining binding [%]
CO[C@@H](C)c1c(Nc2ccc([C@@H](N(C)C(=O)C3CCS(=O)(=O)CC3)C(F)(F)F)cc2)cnc2cc(Cl)nn12	PIK3CA H1047L	cell-free assay	competition with immobilised ligand	1 µM	98
O=C(NCC1CCOCC1)c1n[nH]cc1NC(=O)c1c(F)cccc1F	PIK3CA H1047Y	binding	competition with immobilised ligand	1 µM	100
CCOCCn1cc(C(=O)Nc2ccc(-n3nc(-c4cccnc4)cc3C(F)(F)F)cn2)ccc1=O	PIK3CA E545K	cell-free assay	competition with immobilised ligand	1 µM	96
F[C@@H]1CCN(c2nccc(-c3cnn4ncccc34)n2)C1	PIK3CA E545A	binding		1 µM	92
COc1cnc(Nc2cccc(S(N)(=O)=O)c2)nc1N1CCN(c2ccccc2)CC1	PIK3CA H1047Y	binding	competition with immobilised ligand	1 µM	74
O=S(=O)(NC1CCC(c2cc(F)ccc2F)(S(=O)(=O)c2ccc(Cl)cc2)CC1)C(F)(F)F (stereo not shown)	PIK3CA E542K	cell-free assay	competition with immobilised ligand	1 µM	100
COc1ncc2cc3ccccc3nc2c1C#N	PIK3CA H1047Y	cell-free assay	competition with immobilised ligand	5 µM	86
CCC(=O)N[C@H]1CC[C@@H](C(=O)N(C)c2ccc(-c3nc4ccccc4o3)cc2)C1	PIK3CA E545K	cell-free assay	competition with immobilised ligand	1 µM	74
CCN1CCN(Cc2ccc(C(=O)Nc3ccc(C)c(Oc4ccc5c(c4)CC(=O)N5)c3)cc2C(F)(F)F)CC1	PIK3CA Q546K	binding	competition with immobilised ligand	1 µM	100
CN(C(=O)c1ccccc1)c1cc(N(C)c2ccc3c(c2)CCc2ccc(C(=O)NCCN4CCOCC4)cc2C3=O)ccc1F	PIK3CA I800L	cell-free assay	competition with immobilised ligand	1 µM	62
O=C(c1ccc(Nc2ncc(Cl)c(-c3ccc(Cl)s3)n2)cc1)N1CCC(N2CCCC2)CC1	PIK3CA C420R	binding	competition with immobilised ligand	1 µM	100
O=C(NS(=O)(=O)c1ccc(NCC2CCOCC2)c([N+](=O)[O-])c1)c1ccc(N2CCN(Cc3ccc(C(F)(F)F)cc3-c3ccc(Cl)cc3)CC2)cc1Oc1cnc2[nH]ccc2c1	PIK3CA	cell-free assay	competition with immobilised ligand	1 µM	69
CN(c1nccc(-c2cnn3ncccc23)n1)C1CC1	PIK3CA E542K	binding		1 µM	56
O=C(NCc1ncc(C(F)(F)F)cc1Cl)c1ccc2c(c1)C1(CCS(=O)(=O)CC1)[C@@H](C1CC1)N2S(=O)(=O)c1ccc(F)cc1	PIK3CA Q546K	cell-free assay	competition with immobilised ligand	1 µM	72
Cc1cnn2ncc(-c3ccnc(N(C)C)n3)c2c1	PIK3CA E542K	binding		1 µM	79
